Data set [1] has as its system Rattus norvegicus. The data set can be described thus: Rat PCA Test(50% inhibition of spot areas)in the female albino rats after (ip) administration in 10% aqueous acacia gum; value ranges from 145-288. The conditions noted are these: read-out: ID50 (the source's name). The format is functional. A digest of the protocol:
(§1)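 Female albino rats (200–250 g) received intradermal ventral injections of rat anti-egg-albumin antiserum; donors were raised with egg albumin im plus H. pertussis ip, and serum was taken at 12 days. 24 h later, compound was given ip in 10% acacia gum (10 mL/kg), 10 rats/group. Challenge 30 min later was iv 0.3% egg albumin plus 1% Evans blue. Blued areas were measured 30 min after challenge.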

Data set [2] in a line: In vivo toxic effect was determined in mouse after oral administration with 10% aqueous acacia gum; value ranges from 3.08-6.27. The format is toxicity, organism-based. A digest of the protocol: (§2)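 Female albino mice, 20-30 g. Compound given orally as solution or suspension in 10% aqueous acacia gum, 10 animals per dose. Deaths recorded over 7 days.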
Data set [3] deals with Cavia porcellus. The data set can be described thus: Antibronchospatic activity determined by histamine stimulated bronchospasm inhibition in guinea pigs after(i.v.) administration. The format is functional, Bronchiole. A digest of the protocol:
(§3)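 Guinea pigs, Konzett–Rössler preparation. Bronchospasm was induced with histamine. Compound was given iv (1 mL/kg) 1 min before the agonist, dissolved in saline or saline with slight excess HCl or CH3SO3H (pH 3.5–4). Three doses were tested in duplicate, chosen to give 20–90% inhibition. ID75 was read graphically from log dose–response curves.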

The test system of data set [4] is Mus musculus. The data set can be described thus: In vivo toxic effect was determined in mouse after intraperitoneal administration with 10% aqueous acacia gum; NA means poorly absorbed. The format is toxicity, organism-based. The conditions noted are these: ip. In short, it runs like this: (§4)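 Female albino mice (20-30 g), 10 animals per dose, dosed intraperitoneally with compound in solution or suspension; compounds tested as salts unless noted. Mortality was recorded over 7 days.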

The test system of data set [5] is Rattus norvegicus. Put plainly: Inhibition of mast cell degranulation was assessed in female albino rats at a dose of 50 umol/kg iv. In kind it is functional.
A short description of data set [6]: In vivo toxic effect was determined in mouse after oral administration with 10% aqueous acacia gum; value ranges from 4.50-5.90. The format is toxicity, organism-based. A digest of the protocol: as §2
The test system of data set [7] is Rattus norvegicus. Put plainly: Rat PCA Test(50% inhibition of spot areas)in the female albino rats after oral administration in 10% aqueous acacia gum; value ranges from 161-222. In kind it is functional. The conditions noted are these: read-out: ID50 (the source's name). In short, it runs like this: (§5)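 Female rats (200-250 g) were passively sensitized by ventral intradermal anti-egg-albumin antiserum. This was raised in rats by intramuscular 1% egg albumin plus ip H. pertussis vaccine, with serum taken at 12 days. After 24 h, groups of 10 were dosed orally with compound or vehicle (10 mL/kg). At 60 min, iv challenge used 0.3% egg albumin with 1% Evans blue. Blued areas were measured after 30 min.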

In data set [8] the test system is Rattus norvegicus. The data set can be described thus: Rat PCA Test(50% inhibition of spot areas)in the female albino rats after (ip) administration in 10% aqueous acacia gum; value ranges from 128-203. The following applies: read-out: ID50 (the source's name). The format is functional. In short, it runs like this: as §1
The nature of data set [9]: In vivo toxic effect was determined in mouse after intraperitoneal administration with 10% aqueous acacia gum; value ranges from 0.54-0.99. The format is toxicity, organism-based. The conditions noted are these: ip. In short, it runs like this: as §4
A short description of data set [10]: In vivo toxic effect was determined in mouse after oral administration with 10% aqueous acacia gum; value ranges from 0.94-1.65. In kind it is toxicity, organism-based. A digest of the protocol: as §2
Data set [11] in a line: In vivo toxic effect was determined in mouse after intraperitoneal administration with 10% aqueous acacia gum; value ranges from 0.97-2.74. The format is toxicity, organism-based. The conditions noted are these: ip. In short, it runs like this: as §4
Data set [12] in a line: In vivo toxic effect was determined in mouse after oral administration with 10% aqueous acacia gum; value ranges from 0.97-1.87. In kind it is toxicity, organism-based. In short, it runs like this:
as §2

Data set [13] has as its system Rattus norvegicus. Put plainly: Rat PCA Test(50% inhibition of spot areas)in the female albino rats, using Goose and Blair method by dissolving or suspended the compound in 10% aqueous acacia gum and administered perorally.; Value ranges from (26-199). The conditions noted are these: po, read-out: ID50 (the source's name). In kind it is functional. A digest of the protocol: as §5

Data set [14] relates to Rattus norvegicus. Put plainly: Rat PCA Test(50% inhibition of spot areas)in the female albino rats after (ip) administration in 10% aqueous acacia gum; value ranges from 35-79. The following applies: read-out: ID50 (the source's name). In kind it is functional. A digest of the protocol:
as §1

In data set [15] the test system is Rattus norvegicus. The data set can be described thus: Inhibition of mast cell degranulation was assessed in female albino rats at a dose of 32 umol/kg iv. In kind it is functional.
A short description of data set [16]: In vivo toxic effect was determined in mouse after intraperitoneal administration with 10% aqueous acacia gum; value ranges from (0.47-0.85). The following applies: ip. In kind it is toxicity, organism-based. In short, it runs like this: as §4
Data set [17] has as its system Cavia porcellus. Put plainly: Antibronchospatic activity was determined by inhibition of histamine stimulated bronchospasm in guinea pigs after (iv) administration. In kind it is functional, Bronchiole. In short, it runs like this:
as §3

In data set [18] the test system is Rattus norvegicus. The data set can be described thus: Rat PCA Test(50% inhibition of spot areas)in the female albino rats after ip administration in 10% aqueous acacia gum. In kind it is functional. The following applies: read-out: ID50 (the source's name). In short, it runs like this: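 Antiserum came from female rats given 1% egg albumin in 0.9% NaCl intramuscularly plus Haemophilus pertussis vaccine (2 × 10^10 organisms) intraperitoneally, and was collected 12 days later. Recipient rats (200-250 g) got it intradermally at a ventral site. After 24 h, groups of 10 received vehicle or compound ip. At 30 min they were challenged iv with 0.3% egg albumin plus 1% Evans blue. Blued skin areas were measured 30 min later.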

Data set [19] in a line: In vivo toxic effect was determined in mouse after intraperitoneal administration with 10% aqueous acacia gum; value ranges from 0.27-0.43. In kind it is toxicity, organism-based. The following applies: ip. A digest of the protocol: as §4
For data set [20], the system named is Rattus norvegicus. Put plainly: Rat PCA Test(50% inhibition of spot areas)in the female albino rats after ip administration in 10% aqueous acacia gum; Value ranges from (6-147). The conditions noted are these: read-out: ID50 (the source's name).
The nature of data set [21]: In vivo toxic effect was determined in mouse after intraperitoneal administration with 10% aqueous acacia gum; value ranges from 0.56-0.94. The format is toxicity, organism-based. The conditions noted are these: ip. In short, it runs like this:
as §4

Data set [22] concerns Rattus norvegicus. Put plainly: Rat PCA Test(50% inhibition of spot areas)in the female albino rats after (ip) administration in 10% aqueous acacia gum. The format is functional. The following applies: read-out: ID50 (the source's name). In short, it runs like this: as §1
Data set [23] can be described thus: In vivo toxicity in mouse after oral administration with 10% aqueous acacia gum. The format is organism-based. In short, it runs like this: as §2
Data set [24] in a line: In vivo toxic effect was determined in mouse after intraperitoneal administration with 10% aqueous acacia gum; value ranges from 1.35-1.82. The format is toxicity, organism-based. The following applies: ip. In short, it runs like this:
as §4

The source of these data is ChEMBL document CHEMBL1123658, “1-(2-pyridinyl)piperazine derivatives with antianaphylactic, antibronchospastic, and mast cell stabilizing activities” (J Med Chem, 1987).

On to `COc1cccc(N2CCN(CCC(=O)Nc3ccc([N+](=O)[O-])cc3)CC2)n1.Cl`, for which the ED50 in data set [1] stood at 204 µmol/kg. The compound further returned an LD50 in [2] of 4390 µmol/kg. The ID75 in data set [3] came to 0.16 µM/kg.

As for `Cl.Cl.O=C(CCN1CCN(c2ccccn2)CC1)Nc1ccc(O)cc1`, the LD50 result in data set [4] was “Not Active”; in data set [6], 5200 µmol/kg. The inhibition in vivo at 50 µmol/kg in data set [5] was 64%. This compound also yielded an ID75 in data set [3] of 0.49 µM/kg. For the same compound, the results for the ED50 in data set [7] and in data set [8] were 189 µmol/kg and 161 µmol/kg, respectively.

With `CC(=O)c1cccc(NC(=O)CCN2CCN(c3ccccn3)CC2)c1.Cl.Cl`, the results for the 50% lethal dose (LD50) in [9] and in data set [10] were 680 µmol/kg and 1110 µmol/kg, respectively. This compound showed an ID75 in [3] of 0.2 µM/kg.

`O=C(CCN1CCN(c2ccccn2)CC1)Nc1ccccc1`: the LD50 in data set [11] came out at 1160 µmol/kg; in [12], 1350 µmol/kg. Also, the ED50 came out at 72 µmol/kg in [13] and 53 µmol/kg in [14]. The compound also displayed an inhibition in vivo at 32 µmol/kg in data set [15] of 12%.

`CCCCOc1cc(C(=O)NCCN2CCN(c3ccccn3)CC2)c2ccccc2n1.Cl.Cl`: the LD50 in data set [16] was 540 µmol/kg. This compound gave an ID75 in data set [17] of 8.15 µM/kg. For the same compound, in data set [18], the ED50 is greater than 175 µmol/kg.

`Cc1c(C)c([N+](=O)[O-])c(C)c(C)c1C(=O)NCCN1CCN(c2ccccn2)CC1.Cl.Cl` returned an LD50 in data set [19] of 320 µmol/kg. Moreover, the ED50 in [20] amounted to 30 µmol/kg.

For the compound `Cc1cc(C)c(C)c(NC(=O)CN2CCN(c3ccccn3)CC2)c1C`, the median lethal dose (LD50) in data set [21] was 650 µmol/kg. Also, in data set [22], the ED50 was greater than 212 µmol/kg. This compound also had an ID75 in [3] greater than 23.5 µM/kg.

Turning to `O=C(CCN1CCN(c2ccccn2)CC1)Nc1ccc(NC(=O)Nc2ccccc2)cc1`, in [22], the ED50 is greater than 225 µmol/kg. This compound also showed an ID75 in data set [3] of 0.31 µM/kg. The LD50 in data set [23] was greater than 6700 µmol/kg.

Take `NS(=O)(=O)c1ccc(NC(=O)CCN2CCN(c3ccccn3)CC2)cc1`: the LD50 result is “Not Active” in data set [4] and greater than 7700 µmol/kg in data set [23]. Besides, in [22], the ED50 was greater than 257 µmol/kg. In [3], this compound yielded an ID75 of 0.19 µM/kg.

In turn, `COC(=O)CC(C)N1CCN(c2ccccn2)CC1.O=C(O)/C=C\C(=O)O.O=C(O)/C=C\C(=O)O` (stereo not given) showed an LD50 in data set [24] of 1350 µmol/kg. Further, the ED50 in data set [22] was greater than 404 µmol/kg. This compound also came in with an ID75 in data set [3] of 2.37 µM/kg.

By LD50 is commonly meant the dose at which mortality reaches 50%. A higher LD50 goes with a less toxic substance. As a reminder, the inhibition in vivo is the share of the control response that was lost under treatment.
